Measured values published in ChEMBL document CHEMBL1156480, “Insensitivity to Abeta42-lowering nonsteroidal anti-inflammatory drugs and gamma-secretase inhibitors is common among aggressive presenilin-1 mutations” (J Biol Chem, 2007).
One block for each molecule: values may come before it.

Legend:
Format in all cases: cell-based
Set-up in all cases: scale not given: the % may be the effect or the level left
[1] = target: Presenilin-1 (Homo sapiens) (UniProt P49768); assay: Reduction of wild type human PS1-induced amyloid beta42 level in CHO cells overexpressing human APP751 at 30 uM after 24 hrs by liquid phase electrochemiluminescence assay relative to control
[2] = test system: Presenilin-1 (Homo sapiens), P49768 [S290C]; assay: Reduction of human PS1 S290C mutant-induced amyloid beta-42 level in CHO cells overexpressing human APP751 at 30 uM after 24 hrs by liquid phase electrochemiluminescence assay relative to control
CHO [3] = assay: Reduction of human PS1 delta exon9 mutant-induced amyloid beta-42 level in CHO cells overexpressing human APP751 at 30 uM after 24 hrs by liquid phase electrochemiluminescence assay relative to control
CHO [4] = assay: Reduction of human PS1 delta 291 to 319 deletion mutant-induced amyloid beta-42 level in CHO cells overexpressing human APP751 at 30 uM after 24 hrs by liquid phase electrochemiluminescence assay relative to control
[5] = test system: Presenilin-1 (Homo sapiens), P49768 [M292D]; assay: Reduction of human PS1 M292D mutant-induced amyloid beta-42 level in CHO cells overexpressing human APP751 at 30 uM after 24 hrs by liquid phase electrochemiluminescence assay relative to control
[6] = test system: Presenilin-1 (Homo sapiens), P49768 [M292D,M146L]; assay: Reduction of human PS1 M292D/M146L mutant-induced amyloid beta-42 level in CHO cells overexpressing human APP751 at 30 uM after 24 hrs by liquid phase electrochemiluminescence assay relative to control
[7] = target: Presenilin-1 (Homo sapiens) (UniProt P49768); assay: Reduction of human wild type human PS1-induced amyloid beta-42 level in CHO cells overexpressing human APP751 at 60 uM after 24 hrs by liquid phase electrochemiluminescence assay relative to control
[8] = test system: Presenilin-1 (Homo sapiens), P49768 [S290C]; assay: Reduction of human PS1 S290C mutant-induced amyloid beta-42 level in CHO cells overexpressing human APP751 at 60 uM after 24 hrs by liquid phase electrochemiluminescence assay relative to control
CHO [9] = assay: Reduction of human PS1 delta exon9 mutant-induced amyloid beta-42 level in CHO cells overexpressing human APP751 at 60 uM after 24 hrs by liquid phase electrochemiluminescence assay relative to control
CHO [10] = assay: Reduction of human PS1 delta 291 to 319 deletion mutant-induced amyloid beta-42 level in CHO cells overexpressing human APP751 at 60 uM after 24 hrs by liquid phase electrochemiluminescence assay relative to control
[11] = test system: Presenilin-1 (Homo sapiens), P49768 [S290C,M292D]; assay: Reduction of human PS1 S290C/M292D mutant-induced amyloid beta-42 level in CHO cells overexpressing human APP751 at 30 uM after 24 hrs by liquid phase electrochemiluminescence assay relative to control
[12] = test system: Presenilin-1 (Homo sapiens), P49768 [M292D]; assay: Reduction of human PS1 M292D mutant-induced amyloid beta42 level in CHO cells overexpressing human APP751 at 60 uM after 24 hrs by liquid phase electrochemiluminescence assay relative to control
[13] = test system: Presenilin-1 (Homo sapiens), P49768 [M292D,M146L]; assay: Reduction of human PS1 M292D/M146L mutant-induced amyloid beta42 level in CHO cells overexpressing human APP751 at 60 uM after 24 hrs by liquid phase electrochemiluminescence assay relative to control
[14] = test system: Presenilin-1 (Homo sapiens), P49768 [L166P]; assay: Reduction of human PS1 L166P mutant-induced amyloid beta42 level in CHO cells overexpressing human APP751 at 60 uM after 24 hrs by liquid phase electrochemiluminescence assay relative to control
[15] = test system: Presenilin-1 (Homo sapiens), P49768 [P117L]; assay: Reduction of human PS1 P117L mutant-induced amyloid beta42 level in CHO cells overexpressing human APP751 at 60 uM after 24 hrs by liquid phase electrochemiluminescence assay relative to control
[16] = test system: Presenilin-1 (Homo sapiens), P49768 [G384A]; assay: Reduction of human PS1 G384A mutant-induced amyloid beta42 level in CHO cells overexpressing human APP751 at 60 uM after 24 hrs by liquid phase electrochemiluminescence assay relative to control
[17] = test system: Presenilin-1 (Homo sapiens), P49768 [L166P]; assay: Reduction of human PS1 L166P mutant-induced amyloid beta42 level in CHO cells overexpressing human APP751 at 30 uM after 24 hrs by liquid phase electrochemiluminescence assay relative to control
[18] = test system: Presenilin-1 (Homo sapiens), P49768 [P117L]; assay: Reduction of human PS1 P117L mutant-induced amyloid beta42 level in CHO cells overexpressing human APP751 at 30 uM after 24 hrs by liquid phase electrochemiluminescence assay relative to control
[19] = test system: Presenilin-1 (Homo sapiens), P49768 [G384A]; assay: Reduction of human PS1 G384A mutant-induced amyloid beta42 level in CHO cells overexpressing human APP751 at 30 uM after 24 hrs by liquid phase electrochemiluminescence assay relative to control
[20] = target: Presenilin-1 (Homo sapiens) (UniProt P49768); assay: Reduction of human wild type PS1-induced amyloid beta-40 level in CHO cells overexpressing human APP751 at 100 nM after 24 hrs by liquid phase electrochemiluminescence assay relative to control
CHO [21] = assay: Reduction of human PS1 delta exon9 mutant-induced amyloid beta-40 level in CHO cells overexpressing human APP751 at 100 nM after 24 hrs by liquid phase electrochemiluminescence assay relative to control
Method in brief: (§1)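 APP751 CHO cells stably expressing PS1-ΔExon9, PS1-L166P or PS1-WT, cultured in parallel in serum-containing medium. Treated 24 h with increasing γ-secretase inhibitor concentrations or DMSO. Conditioned-media Abeta40/Abeta42 quantified by LPECL against synthetic peptide standards (16–2000 pg/ml). Duplicates normalized to DMSO. n = 3, one-way ANOVA with Dunnett's test versus PS1-WT.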

[22] = test system: Presenilin-1 (Homo sapiens), P49768 [L166P]; assay: Reduction of human PS1 L166P mutant-induced amyloid beta-40 level in CHO cells overexpressing human APP751 at 100 nM after 24 hrs by liquid phase electrochemiluminescence assay relative to control; method in brief: as §1
[23] = target: Presenilin-1 (Homo sapiens) (UniProt P49768); assay: Reduction of human wild type PS1-induced amyloid beta-42 level in CHO cells overexpressing human APP751 at 100 nM after 24 hrs by liquid phase electrochemiluminescence assay relative to control
CHO [24] = assay: Reduction of human PS1 delta exon9 mutant-induced amyloid beta-42 level in CHO cells overexpressing human APP751 at 100 nM after 24 hrs by liquid phase electrochemiluminescence assay relative to control; method in brief: as §1
[25] = test system: Presenilin-1 (Homo sapiens), P49768 [L166P]; assay: Reduction of human PS1 L166P mutant-induced amyloid beta-42 level in CHO cells overexpressing human APP751 at 100 nM after 24 hrs by liquid phase electrochemiluminescence assay relative to control; method in brief: as §1
[26] = target: Presenilin-1 (Homo sapiens) (UniProt P49768); assay: Reduction of human wild type PS1-induced amyloid beta-40 level in CHO cells overexpressing human APP751 at 25 nM after 24 hrs by liquid phase electrochemiluminescence assay relative to control
CHO [27] = assay: Reduction of human PS1 delta exon9 mutant-induced amyloid beta-40 level in CHO cells overexpressing human APP751 at 25 nM after 24 hrs by liquid phase electrochemiluminescence assay relative to control; method in brief: as §1
[28] = test system: Presenilin-1 (Homo sapiens), P49768 [L166P]; assay: Reduction of human PS1 L166P mutant-induced amyloid beta-40 level in CHO cells overexpressing human APP751 at 25 nM after 24 hrs by liquid phase electrochemiluminescence assay relative to control; method in brief: as §1
[29] = target: Presenilin-1 (Homo sapiens) (UniProt P49768); assay: Reduction of human wild type PS1-induced amyloid beta-40 level in CHO cells overexpressing human APP751 at 50 nM after 24 hrs by liquid phase electrochemiluminescence assay relative to control
CHO [30] = assay: Reduction of human PS1 delta exon9 mutant-induced amyloid beta40 level in CHO cells overexpressing human APP751 at 50 nM after 24 hrs by liquid phase electrochemiluminescence assay relative to control
[31] = test system: Presenilin-1 (Homo sapiens), P49768 [L166P]; assay: Reduction of human PS1 L166P mutant-induced amyloid beta-40 level in CHO cells overexpressing human APP751 at 50 nM after 24 hrs by liquid phase electrochemiluminescence assay relative to control; method in brief: as §1
[32] = target: Presenilin-1 (Homo sapiens) (UniProt P49768); assay: Reduction of human wild type PS1-induced amyloid beta-42 level in CHO cells overexpressing human APP751 at 25 nM after 24 hrs by liquid phase electrochemiluminescence assay relative to control
CHO [33] = assay: Reduction of human PS1 delta exon9 mutant-induced amyloid beta-42 level in CHO cells overexpressing human APP751 at 25 nM after 24 hrs by liquid phase electrochemiluminescence assay relative to control; method in brief: as §1
[34] = test system: Presenilin-1 (Homo sapiens), P49768 [L166P]; assay: Reduction of human PS1 L166P mutant-induced amyloid beta42 level in CHO cells overexpressing human APP751 at 25 nM after 24 hrs by liquid phase electrochemiluminescence assay relative to control; method in brief: as §1
[35] = target: Presenilin-1 (Homo sapiens) (UniProt P49768); assay: Reduction of human wild type PS1-induced amyloid beta-42 level in CHO cells overexpressing human APP751 at 50 nM after 24 hrs by liquid phase electrochemiluminescence assay relative to control
CHO [36] = assay: Reduction of human PS1 delta exon9 mutant-induced amyloid beta-42 level in CHO cells overexpressing human APP751 at 50 nM after 24 hrs by liquid phase electrochemiluminescence assay relative to control
[37] = test system: Presenilin-1 (Homo sapiens), P49768 [L166P]; assay: Reduction of human PS1 L166P mutant-induced amyloid beta42 level in CHO cells overexpressing human APP751 at 50 nM after 24 hrs by liquid phase electrochemiluminescence assay relative to control; method in brief: as §1

Activity [1]: 78.2%
Activity [2]: 83.8%
Activity [5]: 89.5%
Activity [6]: 73.2%
Activity [7]: 61.6%
Activity [8]: 65.9%
Activity [11]: 82.4%
Activity [12]: 73.9%
Activity [13]: 58.5%
Activity [14]: 99.2%
Activity [15]: 88.5%
Activity [16]: 90.3%
Activity [17]: 99.5%
Activity [18]: 100%
Activity [19]: 95.1%
SMILES: CSc1ccc(/C=C2/C(C)=C(CC(=O)O)c3cc(F)ccc32)cc1
Activity (CHO [3]): 99.7%
Activity (CHO [4]): 88.7%
Activity (CHO [9]): 99.5%
Activity (CHO [10]): 82.7%

Activity [20]: 5.82%
Activity [22]: 14.9%
Activity [23]: 8.13%
Activity [25]: 34.5%
Activity [26]: 33.8%
Activity [28]: 54.4%
Activity [29]: 14.6%
Activity [31]: 30.3%
Activity [32]: 44%
Activity [34]: 72.3%
Activity [35]: 18.8%
Activity [37]: 50.3%
SMILES: C[C@H](NC(=O)Cc1cc(F)cc(F)c1)C(=O)N[C@H](C(=O)OC(C)(C)C)c1ccccc1
Activity (CHO [21]): 60.8%
Activity (CHO [24]): 65.9%
Activity (CHO [27]): 101%
Activity (CHO [30]): 90.2%
Activity (CHO [33]): 107%
Activity (CHO [36]): 94.9%
